Measured values: ChEMBL document CHEMBL1125319, “Synthesis and hypoglycemic activity of substituted 8-(1-piperazinyl)imidazo[1,2-a]pyrazines” (J Med Chem, 1992)
Active and inactive are the calls of the source. The calls are words filed in the database; no cut-off is given here.

What was measured:
[1] = target: T1, Alpha-2A adrenergic receptor (Bos taurus, UniProt Q28838); experiment: Binding affinity at Alpha-2 adrenergic receptor in calf cerebral cortex homogenates by [3H]clonidine displacement.; type: tissue-based
T1 sequence (Q28838 whole entry): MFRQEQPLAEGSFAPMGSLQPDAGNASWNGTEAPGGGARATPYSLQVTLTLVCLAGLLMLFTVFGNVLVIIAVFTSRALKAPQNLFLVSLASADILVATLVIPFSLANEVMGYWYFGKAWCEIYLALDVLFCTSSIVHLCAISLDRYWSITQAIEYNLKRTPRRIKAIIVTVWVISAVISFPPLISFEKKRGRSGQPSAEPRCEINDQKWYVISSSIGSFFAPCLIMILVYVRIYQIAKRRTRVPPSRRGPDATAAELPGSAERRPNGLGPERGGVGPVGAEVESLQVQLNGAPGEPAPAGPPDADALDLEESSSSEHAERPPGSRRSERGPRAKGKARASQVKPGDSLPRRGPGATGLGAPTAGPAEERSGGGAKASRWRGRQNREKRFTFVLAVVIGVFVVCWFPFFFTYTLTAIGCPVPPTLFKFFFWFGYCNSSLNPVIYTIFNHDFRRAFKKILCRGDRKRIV

Mus musculus [2] = experiment: Ability to lower blood glucose in insulin-resistant hyperglycemic ob/ob mice after 30 mg/kg p.o. administration.; type: functional; details: route oral
[3] = Hypoglycemic potency relative to MTP-1403; type: functional
Procedure, shortened: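 ob/ob insulin-resistant hyperglycemic mice on lab chow with free water. Graded oral doses given to groups of 5 mice; glucose load 2 g/kg sc 30 min after dosing, orbital sinus bleed 30 min after the load. Blood glucose compared with a reference standard by parallel-line bioassay, giving potency relative to the standard.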

[4] = target: T2, Beta-1 adrenergic receptor (Cavia porcellus, UniProt B0FL73)
[5] = target: T3, Alpha-1A adrenergic receptor (Bos taurus, UniProt P18130); experiment: Binding affinity against alpha-1 adrenergic receptor was determined in calf cerebral cortex homogenates using [3H]prazosin as radioligand; type: tissue-based
T3 sequence (P18130 whole entry): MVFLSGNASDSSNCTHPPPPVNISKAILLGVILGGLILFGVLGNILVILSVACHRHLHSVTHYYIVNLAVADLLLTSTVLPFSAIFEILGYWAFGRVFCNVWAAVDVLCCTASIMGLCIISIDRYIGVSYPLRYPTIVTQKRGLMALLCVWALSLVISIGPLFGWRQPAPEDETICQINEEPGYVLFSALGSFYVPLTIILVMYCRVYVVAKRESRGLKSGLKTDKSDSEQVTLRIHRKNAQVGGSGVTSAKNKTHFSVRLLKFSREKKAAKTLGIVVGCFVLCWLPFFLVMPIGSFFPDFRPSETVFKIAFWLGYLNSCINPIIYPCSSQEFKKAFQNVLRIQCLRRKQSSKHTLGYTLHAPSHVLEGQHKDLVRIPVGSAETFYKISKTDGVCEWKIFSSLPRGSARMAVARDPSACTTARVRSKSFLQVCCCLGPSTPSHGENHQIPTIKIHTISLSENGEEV

[6] = target: T4, Alpha-1A adrenergic receptor (Bos taurus) (UniProt P18130); experiment: Inhibition of binding of [3H]prazosin to Alpha-1 adrenergic receptor in calf cerebral cortex homogenates at 10000 nM; type: tissue-based
T4 sequence (whole entry): T3 sequence (P18130 whole entry)

[7] = Binding affinity against Alpha-1 adrenergic receptor of calf cerebral cortex homogenates using [3H]prazosin; type: tissue-based, Bos taurus
[8] = target: Beta-2 adrenergic receptor (Cavia porcellus, UniProt Q8K4Z4)
Mus musculus [9] = experiment: Compound was evaluated for its ability to lower blood glucose in insulin-resistant hyperglycemic ob/ob mice after peroral administration of 30 mg/kg single dose; NA= not active; type: functional, organism-based; set-up: dose 30 mg/kg; details: at 30 mg/kg
[10] = target: T2, Beta-1 adrenergic receptor; experiment: Binding affinity against Beta-1 adrenergic receptor was measured using [125I]CYP as radioligand; NB= not bound

Sequence of Beta-2 adrenergic receptor (Q8K4Z4 whole entry): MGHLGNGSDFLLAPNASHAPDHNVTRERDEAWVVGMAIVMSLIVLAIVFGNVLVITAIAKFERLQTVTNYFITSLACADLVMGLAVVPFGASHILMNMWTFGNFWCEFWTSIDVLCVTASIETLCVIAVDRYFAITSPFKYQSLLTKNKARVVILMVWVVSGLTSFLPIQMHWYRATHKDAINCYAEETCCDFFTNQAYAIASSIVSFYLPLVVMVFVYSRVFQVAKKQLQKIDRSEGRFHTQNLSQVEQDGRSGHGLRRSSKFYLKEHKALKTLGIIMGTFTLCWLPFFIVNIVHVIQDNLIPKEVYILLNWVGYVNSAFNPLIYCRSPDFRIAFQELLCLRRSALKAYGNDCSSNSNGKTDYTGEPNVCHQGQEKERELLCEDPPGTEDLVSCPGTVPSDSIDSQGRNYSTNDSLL
T2 sequence (B0FL73 whole entry): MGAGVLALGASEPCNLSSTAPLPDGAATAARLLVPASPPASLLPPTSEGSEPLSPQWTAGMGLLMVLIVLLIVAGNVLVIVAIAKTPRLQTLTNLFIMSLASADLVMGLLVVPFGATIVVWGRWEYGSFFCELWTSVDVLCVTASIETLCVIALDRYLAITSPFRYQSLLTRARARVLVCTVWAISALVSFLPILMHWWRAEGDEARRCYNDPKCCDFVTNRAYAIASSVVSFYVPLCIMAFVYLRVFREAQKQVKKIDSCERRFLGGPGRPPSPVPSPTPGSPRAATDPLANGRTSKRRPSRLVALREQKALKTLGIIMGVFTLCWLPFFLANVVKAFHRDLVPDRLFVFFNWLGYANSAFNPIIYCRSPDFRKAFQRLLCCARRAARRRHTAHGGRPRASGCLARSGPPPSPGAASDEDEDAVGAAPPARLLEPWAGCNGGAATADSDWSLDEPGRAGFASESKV

**Q.** What does the source list for `Cc1cn2ccnc(N3CCNCC3)c2n1.Cl`?
**A.** Ki [1]: 51 nM; Blood glucose, percent of control (Mus musculus [2]): 28%; Relative potency [3]: 32; Ki [4]: 310 nM

**Q.** Which Ki [5] does the source give for `Cl.Cl.Clc1cn2ccnc2c(N2CCNCC2)n1` here?
**A.** 250 nM

**Q.** And the “Blood glucose, percent of control” value (Mus musculus [2])?
**A.** 36%

**Q.** And the Relative potency [3]?
**A.** > 5

**Q.** Which inhibition [6] does the source give for `CC1CN=C2C(N3CCNCC3)=NC=CN21.O=C(O)C/C=C\CC(=O)O` (stereo not given) here?
**A.** 12%

**Q.** And the Ki [1]?
**A.** 1600 nM

**Q.** What about the “Blood glucose, percent of control” value (Mus musculus [2]) of the same compound?
**A.** 88%

**Q.** Which Ki [1] does the source give for `Cc1cnc(N2CCNCC2)c2nccn12.Cl` here?
**A.** 140 nM

**Q.** And the Ki [7]?
**A.** 2600 nM

**Q.** What about the “Blood glucose, percent of control” value (Mus musculus [2]) of the same compound?
**A.** 52%

**Q.** And the Relative potency [3]?
**A.** 17

**Q.** And the Ki [8]?
**A.** 820 nM

**Q.** And the Ki [4]?
**A.** 360 nM

**Q.** With `CC(C)c1cnc2c(N3CCNCC3)nccn12.Cl` as the compound, how does the Ki [1] read?
**A.** 370 nM

**Q.** And the Ki [7]?
**A.** 5430 nM

**Q.** And the “Blood glucose, percent of control” value (Mus musculus [2])?
**A.** 60%

**Q.** What about the Relative potency [3] of the same compound?
**A.** 3

**Q.** And the Ki [8]?
**A.** 2010 nM

**Q.** What about the Ki [4] of the same compound?
**A.** 2990 nM

**Q.** With `C1=CN2CCN=C2C(N2CCNCC2)=N1.O=C(O)C/C=C\CC(=O)O` as the compound, how does the inhibition [6] read?
**A.** 15%

**Q.** What about the Ki [1] of the same compound?
**A.** 870 nM

**Q.** What about the “Blood glucose, percent of control” value (Mus musculus [2]) of the same compound?
**A.** 71%

**Q.** With `CCc1cnc2c(N3CCNCC3)nccn12.Cl` as the compound, how does the inhibition [6] read?
**A.** 30%

**Q.** And the Ki [1]?
**A.** 530 nM

**Q.** And the “Blood glucose, percent of control” value (Mus musculus [2])?
**A.** 54%

**Q.** And the Relative potency [3]?
**A.** 4

**Q.** What about the Ki [8] of the same compound?
**A.** 3240 nM

**Q.** And the Ki [4]?
**A.** 5000 nM

**Q.** What does the source list for `Cc1cnc2c(N3CCNCC3)nccn12.Cl`?
**A.** Ki [1]: 240 nM; Ki [7]: 1800 nM; Blood glucose, percent of control (Mus musculus [2]): 32%; Relative potency [3]: 11; Ki [8]: 2300 nM; Ki [4]: 2400 nM

**Q.** Which results are given for `c1cn2ccnc2c(N2CCNCC2)n1`?
**A.** Ki [7]: 3100 nM; Relative potency [3]: 76; Ki [8]: 1700 nM; Ki [4]: 400 nM

**Q.** What does the source list for `Cc1cnc(N2CCN(C)CC2)c2nccn12`?
**A.** inhibition [6]: 45%; Ki [1]: 81 nM; Blood glucose, percent of control (Mus musculus [2]): 51%; Relative potency [3]: 6; Ki [4]: 2800 nM

**Q.** Which results are given for `CN1CCN(c2ncc(Br)n3ccnc23)CC1`?
**A.** inhibition [6]: 22%; Ki [1]: 270 nM; Blood glucose, percent of control (Mus musculus [2]): 100%; Ki [4]: 500 nM

**Q.** What does the source list for `Cc1cnc(N2CCNCC2)c2ncc(C)n12.Cl`?
**A.** Ki [1]: 340 nM; Blood glucose, percent of control (Mus musculus [2]): 72%; Ki [4]: 400 nM

**Q.** With `CN1CCN(c2nccn3c(Br)cnc23)CC1` as the compound, how does the inhibition [6] read?
**A.** 4%

**Q.** And the Ki [1]?
**A.** 1350 nM

**Q.** What about the “Blood glucose, percent of control” value (Mus musculus [2]) of the same compound?
**A.** 98%

**Q.** What about the Ki [4] of the same compound?
**A.** 6300 nM

**Q.** Which results are given for `Brc1cnc(N2CCNCC2)c2nccn12`?
**A.** Ki [1]: 182 nM; Ki [7]: 1490 nM; Blood glucose, percent of control (Mus musculus [2]): 87%; Ki [8]: 520 nM; Ki [4]: 170 nM

**Q.** What does the source list for `Brc1cnc(N2CCNCC2)c2ncc(Br)n12`?
**A.** Ki [1]: 11900 nM; Control (Mus musculus [9]): inactive; Ki [4]: 630 nM

**Q.** What does the source list for `Cc1cn2ccnc2c(N2CCNCC2)n1.Cl`?
**A.** Ki [1]: 190 nM; Ki [7]: 500 nM; Blood glucose, percent of control (Mus musculus [2]): 61%; Ki [8]: 280 nM; Ki [4]: 220 nM

**Q.** Which Ki [1] does the source give for `CCCc1cnc2c(N3CCNCC3)nccn12.Cl` here?
**A.** 480 nM

**Q.** And the Ki [7]?
**A.** 2650 nM

**Q.** And the “Blood glucose, percent of control” value (Mus musculus [2])?
**A.** 59%

**Q.** And the Relative potency [3]?
**A.** 4

**Q.** What about the Ki [8] of the same compound?
**A.** 1390 nM

**Q.** What about the Ki [4] of the same compound?
**A.** 7790 nM

**Q.** For `Cl.Clc1cnc2c(N3CCNCC3)nccn12`, which Ki [7] is on record?
**A.** 2780 nM

**Q.** And the “Blood glucose, percent of control” value (Mus musculus [2])?
**A.** 66%

**Q.** With `Cl.FCCc1cnc2c(N3CCNCC3)nccn12` as the compound, how does the “Blood glucose, percent of control” value (Mus musculus [2]) read?
**A.** 56%

**Q.** What about the Relative potency [3] of the same compound?
**A.** 8

**Q.** With `Cc1cn2c(C)cnc2c(N2CCNCC2)n1.Cl` as the compound, how does the Ki [1] read?
**A.** 620 nM

**Q.** What about the Ki [7] of the same compound?
**A.** 300 nM

**Q.** What about the “Blood glucose, percent of control” value (Mus musculus [2]) of the same compound?
**A.** 47%

**Q.** And the Relative potency [3]?
**A.** 6

**Q.** What about the Ki [8] of the same compound?
**A.** 250 nM

**Q.** What about the Ki [4] of the same compound?
**A.** 150 nM

**Q.** For `CN1CCN(c2nccn3ccnc23)CC1`, which Ki [1] is on record?
**A.** 1020 nM

**Q.** What about the Ki [10] of the same compound?
**A.** Not Active

**Q.** What about the “Blood glucose, percent of control” value (Mus musculus [2]) of the same compound?
**A.** 62%

**Q.** What about the Relative potency [3] of the same compound?
**A.** 19
